In ChEMBL document CHEMBL3627671, “Novel derivatives of nitro-substituted salicylic acids: Synthesis, antimicrobial activity and cytotoxicity” (Bioorg Med Chem, 2015):
Values after ≈ are worked out from the molar mass of the structure shown.

Tests used:
Format in all cases: functional
[1] = tested on: Candida albicans; experiment: Antifungal activity against Candida albicans ATCC 44859 after 24 hrs by microdilution broth method; conditions: ATCC 44859, 24 h
Outline: (§1)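 CLSI M27-A3 broth microdilution in RPMI 1640 with glutamine, buffered to pH 7.0 with MOPS; DMSO diluent. Yeast inoculum 5 × 10^3 ± 0.2 CFU/mL. Moulds grown on Sabouraud agar 3–10 days before spore harvest, final inoculum 0.5-5 × 10^4 CFU/mL, checked in a Bürker chamber. Incubated dark, humid, 35 °C, read at 24 and 48 h visually and at 540 nm. MIC taken as ≥80% (yeasts) or ≥50% (filamentous) growth reduction versus control.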

[2] = tested on: Mycobacterium tuberculosis; experiment: Antimycobacterial activity against Mycobacterium tuberculosis H37Rv 331/88 after 21 days; conditions: H37Rv 331/88, 504 h
[3] = tested on: Staphylococcus aureus; experiment: Antibacterial activity against Staphylococcus aureus CCM 4516/08 after 24 hrs by microdilution broth method; conditions: CCM 4516/08, 24 h
[4] = tested on: Aspergillus fumigatus; experiment: Antifungal activity against Aspergillus fumigatus 231 after 48 hrs by microdilution broth method; conditions: Aspergillus fumigatus, 231, 48 h; outline: as §1
[5] = tested on: Enterococcus sp.; experiment: Antibacterial activity against Enterococcus sp. J 14365/08 after 48 hrs by microdilution broth method; conditions: J 14365/08, 48 h
Outline: (§2)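 Mueller-Hinton broth microdilution (modified M07-A07), pH 7.4 (±0.2). Compounds dissolved in DMSO, tested at final 500 to 0.49 µmol/L. Inoculum in sterile water matched to 0.5 McFarland. Incubated in the dark, humid atmosphere, 35 °C, read at 24 and 48 h visually and at 540 nm. MIC taken as ≥95% growth reduction (IC95) versus control.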

[6] = tested on: Mycobacterium avium; experiment: Antimycobacterial activity against Mycobacterium avium 330/80 after 14 days; conditions: 330/80, 336 h
[7] = tested on: Mycobacterium kansasii; experiment: Antimycobacterial activity against Mycobacterium kansasii 6509/96 after 14 days; conditions: 6509/96, 336 h
Outline: (§3)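 Šula's semisynthetic medium micromethod at 37 °C, read after 7, 14 and 21 days. The 1.0 McFarland suspension was diluted 10^-4. MIC determined. 6509/96 is a clinical isolate.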

[8] = tested on: Aspergillus fumigatus; experiment: Antifungal activity against Aspergillus fumigatus 231 after 24 hrs by microdilution broth method; conditions: Aspergillus fumigatus, 231, 24 h; outline: as §1
[9] = tested on: Candida albicans; experiment: Antifungal activity against Candida albicans ATCC 44859 after 48 hrs by microdilution broth method; conditions: ATCC 44859, 48 h; outline: as §1
[10] = tested on: Enterococcus sp.; experiment: Antibacterial activity against Enterococcus sp. J 14365/08 after 24 hrs by microdilution broth method; conditions: J 14365/08, 24 h; outline: as §2
[11] = tested on: Candida tropicalis; experiment: Antifungal activity against Candida tropicalis 156 after 24 hrs by microdilution broth method; conditions: Candida tropicalis, 156, 24 h; outline: as §1
[12] = tested on: Mycobacterium avium; experiment: Antimycobacterial activity against Mycobacterium avium 330/80 after 21 days; conditions: 330/80, 504 h
[13] = tested on: Pichia kudriavzevii; experiment: Antifungal activity against Candida krusei E28 after 48 hrs by microdilution broth method; conditions: E28, 48 h; outline: as §1
[14] = tested on: Klebsiella pneumoniae; experiment: Antibacterial activity against ESBL-positive Klebsiella pneumoniae J 14368/08 after 24 hrs by microdilution broth method; conditions: J 14368/08, 24 h; outline: as §2
[15] = tested on: Staphylococcus aureus; experiment: Antibacterial activity against methicillin-resistant Staphylococcus aureus H 5996/08 after 24 hrs by microdilution broth method; conditions: H 5996/08, 24 h
[16] = tested on: Escherichia coli; experiment: Antibacterial activity against Escherichia coli CCM4517 after 48 hrs by microdilution broth method; conditions: CCM4517, 48 h; outline: as §2
[17] = tested on: Trichosporon asahii; experiment: Antifungal activity against Trichosporon asahii 1188 after 24 hrs by microdilution broth method; conditions: Trichosporon asahii, 1188, 24 h; outline: as §1
[18] = tested on: Staphylococcus epidermidis; experiment: Antibacterial activity against Staphylococcus epidermidis H 6966/08 after 48 hrs by microdilution broth method; conditions: H 6966/08, 48 h; outline: as §2
[19] = tested on: Klebsiella pneumoniae; experiment: Antibacterial activity against ESBL-positive Klebsiella pneumoniae J 14368/08 after 48 hrs by microdilution broth method; conditions: J 14368/08, 48 h; outline: as §2
[20] = tested on: Staphylococcus epidermidis; experiment: Antibacterial activity against Staphylococcus epidermidis H 6966/08 after 24 hrs by microdilution broth method; conditions: H 6966/08, 24 h; outline: as §2
[21] = tested on: Nakaseomyces glabratus; experiment: Antifungal activity against Candida glabrata 20/I after 48 hrs by microdilution broth method; outline: as §1
[22] = tested on: Candida tropicalis; experiment: Antifungal activity against Candida tropicalis 156 after 48 hrs by microdilution broth method; conditions: Candida tropicalis, 156, 48 h; outline: as §1
[23] = tested on: Lichtheimia corymbifera; experiment: Antifungal activity against Absidia corymbifera 272 after 24 hrs by microdilution broth method; conditions: Lichtheimia corymbifera, 272, 24 h; outline: as §1
[24] = tested on: Staphylococcus aureus; experiment: Antibacterial activity against Staphylococcus aureus CCM 4516/08 after 48 hrs by microdilution broth method; conditions: CCM 4516/08, 48 h
[25] = tested on: Pichia kudriavzevii; experiment: Antifungal activity against Candida krusei E28 after 24 hrs by microdilution broth method; conditions: E28, 24 h; outline: as §1
[26] = tested on: Mycobacterium kansasii; experiment: Antimycobacterial activity against Mycobacterium kansasii 235/80 after 14 days; conditions: 235/80, 336 h; outline: as §3
[27] = tested on: Staphylococcus aureus; experiment: Antibacterial activity against methicillin-resistant Staphylococcus aureus H 5996/08 after 48 hrs by microdilution broth method; conditions: H 5996/08, 48 h
[28] = tested on: Klebsiella pneumoniae; experiment: Antibacterial activity against Klebsiella pneumoniae D 11750/08 after 24 hrs by microdilution broth method; conditions: D 11750/08, 24 h; outline: as §2
[29] = tested on: Mycobacterium kansasii; experiment: Antimycobacterial activity against Mycobacterium kansasii 6509/96 after 21 days; conditions: 6509/96, 504 h; outline: as §3
[30] = tested on: Escherichia coli; experiment: Antibacterial activity against Escherichia coli CCM4517 after 24 hrs by microdilution broth method; conditions: CCM4517, 24 h; outline: as §2
[31] = tested on: Mycobacterium kansasii; experiment: Antimycobacterial activity against Mycobacterium kansasii 235/80 after 7 days; conditions: 235/80, 168 h; outline: as §3
[32] = tested on: Nakaseomyces glabratus; experiment: Antifungal activity against Candida glabrata 20/I after 24 hrs by microdilution broth method; outline: as §1
[33] = tested on: Mycobacterium tuberculosis; experiment: Antimycobacterial activity against Mycobacterium tuberculosis H37Rv 331/88 after 14 days; conditions: H37Rv 331/88, 336 h
[34] = tested on: Pseudomonas aeruginosa; experiment: Antibacterial activity against Pseudomonas aeruginosa CCM 1961 after 24 hrs by microdilution broth method; conditions: CCM 1961, 24 h; outline: as §2
[35] = tested on: Trichophyton mentagrophytes; experiment: Antifungal activity against Trichophyton mentagrophytes 445 after 48 hrs by microdilution broth method; conditions: Trichophyton mentagrophytes, 445, 48 h
[36] = tested on: Trichosporon asahii; experiment: Antifungal activity against Trichosporon asahii 1188 after 48 hrs by microdilution broth method; conditions: Trichosporon asahii, 1188, 48 h; outline: as §1
[37] = tested on: Trichophyton mentagrophytes; experiment: Antifungal activity against Trichophyton mentagrophytes 445 after 24 hrs by microdilution broth method; conditions: Trichophyton mentagrophytes, 445, 24 h
[38] = tested on: Lichtheimia corymbifera; experiment: Antifungal activity against Absidia corymbifera 272 after 48 hrs by microdilution broth method; conditions: Lichtheimia corymbifera, 272, 48 h; outline: as §1
[39] = tested on: Mycobacterium kansasii; experiment: Antimycobacterial activity against Mycobacterium kansasii 235/80 after 21 days; conditions: 235/80, 504 h; outline: as §3
[40] = tested on: Pseudomonas aeruginosa; experiment: Antibacterial activity against Pseudomonas aeruginosa CCM 1961 after 48 hrs by microdilution broth method; conditions: CCM 1961, 48 h; outline: as §2
[41] = tested on: Klebsiella pneumoniae; experiment: Antibacterial activity against Klebsiella pneumoniae D 11750/08 after 48 hrs by microdilution broth method; conditions: D 11750/08, 48 h; outline: as §2
[42] = tested on: Mycobacterium kansasii; experiment: Antimycobacterial activity against Mycobacterium kansasii 6509/96 after 7 days; conditions: 6509/96, 168 h; outline: as §3

## O=C(Nc1ccc([N+](=O)[O-])cc1)c1cc([N+](=O)[O-])ccc1O
[1]
  MIC: > 500 µM
[2]
  MIC: 125 µM (≈ 37.9 µg/mL)
[3]
  MIC: 250 µM (≈ 75.8 µg/mL)
[4]
  MIC: > 500 µM
[5]
  MIC: > 500 µM
[6]
  MIC: 250 µM (≈ 75.8 µg/mL)
[7]
  MIC: 125 µM (≈ 37.9 µg/mL)
[8]
  MIC: > 500 µM
[9]
  MIC: > 500 µM
[10]
  MIC: > 500 µM
[11]
  MIC: > 500 µM
[12]
  MIC: 250 µM (≈ 75.8 µg/mL)
[13]
  MIC: > 500 µM
[14]
  MIC: > 500 µM
[15]
  MIC: 250 µM (≈ 75.8 µg/mL)
[16]
  MIC: > 500 µM
[17]
  MIC: > 500 µM
[18]
  MIC: 500 µM (≈ 152 µg/mL)
[19]
  MIC: > 500 µM
[20]
  MIC: 500 µM (≈ 152 µg/mL)
[21]
  MIC: > 500 µM
[22]
  MIC: > 500 µM
[23]
  MIC: > 500 µM
[24]
  MIC: 250 µM (≈ 75.8 µg/mL)
[25]
  MIC: > 500 µM
[26]
  MIC: 62.5 µM (≈ 19 µg/mL)
[27]
  MIC: 250 µM (≈ 75.8 µg/mL)
[28]
  MIC: > 500 µM
[29]
  MIC: 125 µM (≈ 37.9 µg/mL)
[30]
  MIC: > 500 µM
[31]
  MIC: 16 µM (≈ 4.85 µg/mL)
[32]
  MIC: > 500 µM
[33]
  MIC: 62.5 µM (≈ 19 µg/mL)
[34]
  MIC: > 500 µM
[35]
  MIC: > 500 µM
[36]
  MIC: > 500 µM
[37]
  MIC: > 500 µM
[38]
  MIC: > 500 µM
[39]
  MIC: 125 µM (≈ 37.9 µg/mL)
[40]
  MIC: > 500 µM
[41]
  MIC: > 500 µM
[42]
  MIC: 62.5 µM (≈ 19 µg/mL)

## O=C(Nc1ccc([N+](=O)[O-])c(C(F)(F)F)c1)c1cc([N+](=O)[O-])ccc1O
[1]
  MIC: > 500 µM
[2]
  MIC: 32 µM (≈ 11.9 µg/mL)
[3]
  MIC: 62.5 µM (≈ 23.2 µg/mL)
[4]
  MIC: > 500 µM
[5]
  MIC: > 500 µM
[6]
  MIC: 125 µM (≈ 46.4 µg/mL)
[7]
  MIC: 62.5 µM (≈ 23.2 µg/mL)
[8]
  MIC: > 500 µM
[9]
  MIC: > 500 µM
[10]
  MIC: > 500 µM
[11]
  MIC: > 500 µM
[12]
  MIC: 125 µM (≈ 46.4 µg/mL)
[13]
  MIC: > 500 µM
[14]
  MIC: > 500 µM
[15]
  MIC: 31.2 µM (≈ 11.6 µg/mL)
[16]
  MIC: > 500 µM
[17]
  MIC: > 500 µM
[18]
  MIC: 125 µM (≈ 46.4 µg/mL)
[19]
  MIC: > 500 µM
[20]
  MIC: 125 µM (≈ 46.4 µg/mL)
[21]
  MIC: > 500 µM
[22]
  MIC: > 500 µM
[23]
  MIC: > 500 µM
[24]
  MIC: 62.5 µM (≈ 23.2 µg/mL)
[25]
  MIC: > 500 µM
[26]
  MIC: 62.5 µM (≈ 23.2 µg/mL)
[27]
  MIC: 31.2 µM (≈ 11.6 µg/mL)
[28]
  MIC: > 500 µM
[29]
  MIC: 125 µM (≈ 46.4 µg/mL)
[30]
  MIC: > 500 µM
[31]
  MIC: 32 µM (≈ 11.9 µg/mL)
[32]
  MIC: > 500 µM
[33]
  MIC: 32 µM (≈ 11.9 µg/mL)
[34]
  MIC: > 500 µM
[35]
  MIC: > 500 µM
[36]
  MIC: > 500 µM
[37]
  MIC: > 500 µM
[38]
  MIC: > 500 µM
[39]
  MIC: 125 µM (≈ 46.4 µg/mL)
[40]
  MIC: > 500 µM
[41]
  MIC: > 500 µM
[42]
  MIC: 62.5 µM (≈ 23.2 µg/mL)
